# Source: ChEMBL document CHEMBL1255449, “Antiviral properties, metabolism, and pharmacokinetics of a novel azolo-1,2,4-triazine-derived inhibitor of influenza A and B virus replication” (Antimicrob Agents Chemother, 2010)
# Calls of active or inactive are those of the source. No cut-off for these calls is given here.
# What was measured:
# [1] = Cmax in rabbit at 105 mg/kg, ig up to 24 hrs by HPLC analysis; assay type: ADME, organism-based, Oryctolagus cuniculus; set-up: dose 105 mg/kg, route intragastric; settings: in vivo, po
# In short: (§1)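 Rabbits (n = 4), anesthetised with ether-Fluorothane 10:1, given a single 105 mg/kg dose in water (12 ml) by gastric tube. Ear-vein blood was heparinised at set times up to 24 h, mixed with methanol, centrifuged, dried, redissolved in water and assayed by C18 HPLC. Parameters came from an extravascular noncompartmental model. F = (AUCi.g./dose)/(AUCi.v./dose); CL = dose/AUC; Vss = CL × MRT.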
# Oryctolagus cuniculus [2] = test: Volume of distribution at steady state in rabbit at 105 mg/kg, ig up to 24 hrs by HPLC analysis; assay type: ADME, organism-based; set-up: dose 105 mg/kg, route intragastric; settings: in vivo, po; in short: as §1
# [3] = Total AUC in rabbit at 105 mg/kg, ig up to 24 hrs by HPLC analysis; assay type: ADME, organism-based, Oryctolagus cuniculus; set-up: time AUCmax, dose 105 mg/kg, route intragastric; settings: in vivo, po; in short: as §1
# [4] = Tmax in rabbit at 105 mg/kg, ig by HPLC analysis; assay type: ADME, organism-based, Oryctolagus cuniculus; set-up: dose 105 mg/kg, route intragastric; settings: in vivo, po; in short: as §1
# [5] = Mean residence time in rabbit at 105 mg/kg, ig by HPLC analysis; assay type: ADME, organism-based, Oryctolagus cuniculus; set-up: dose 105 mg/kg, route intragastric; settings: in vivo, po; in short: as §1
# [6] = Apparent elimination half life in rabbit at 105 mg/kg, ig by HPLC analysis; assay type: ADME, organism-based, Oryctolagus cuniculus; set-up: dose 105 mg/kg, route intragastric; settings: in vivo, po, read-out: beta t1/2 (converted); in short: as §1
# [7] = Total clearance in rabbit at 105 mg/kg, ig up to 24 hrs by HPLC analysis; assay type: ADME, organism-based, Oryctolagus cuniculus; set-up: dose 105 mg/kg, route intragastric; settings: in vivo, po; in short: as §1
# H3N2 subtype [8] = test: Antiviral activity against Influenza A virus (A/Aichi/2/1968(H3N2)) infected in […] assessed as survival rate at 50 mg/kg, ig administered 1 and 24 hrs before infection and 24 to 72 hrs post infection; assay type: functional; settings: route intragastric
# Influenza A virus [9] = test: Antiviral activity against Influenza A virus/H7N3 (A/Mallard/NT/12/02) infected in MDCK cells assessed as log reduction in viral titer at 502 uM after 48 hrs by MTT assay; assay type: functional
# Influenza A virus [10] = test: Antiviral activity against Influenza A virus (A/duck/Potsdam/1402-6/1986 (H5N2)) infected in MDCK cells assessed as log reduction in viral titer at 502 uM after 48 hrs […]; assay type: functional
# Influenza B virus [11] = test: Antiviral activity against Influenza B virus (B/Lee/1940) infected in […] assessed as survival rate at 100 mg/kg, ig administered 1 and 24 hrs before infection and 24 to 72 hrs post infection; assay type: functional; settings: route intragastric
# Influenza A virus [12] = test: Antiviral activity against Influenza A virus (A/Hong Kong/1073/99(H9N2)) infected in MDCK cells assessed as log reduction in viral titer at 502 uM after 48 hrs […]; assay type: functional
# Influenza A virus [13] = test: Antiviral activity against Influenza A virus (A/Vietnam/1194/2004 (H5N1)) infected in MDCK cells assessed as log reduction in viral titer at 502 uM after 48 hrs […]; assay type: functional
# Oryctolagus cuniculus [14] = test: Volume of distribution at steady state in rabbit at 4.3 mg/kg, iv up to 24 hrs by HPLC analysis; assay type: ADME, organism-based; set-up: dose 4.3 mg/kg, route intravenous; settings: in vivo
# In short: (§2)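 Rabbits (n = 4) received 4.3 mg/kg in physiological solution into the marginal ear vein over 1 min. Ear-vein blood was heparinised at set times up to 24 h, methanol-extracted and assayed by C18 HPLC with a heptafluorobutyric acid/ethanol gradient. A noncompartmental i.v. infusion model gave AUCtot, T1/2 and MRT; Vss = CL × MRT.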
# H3N2 subtype [15] = test: Antiviral activity against Influenza A virus (A/Aichi/2/1968(H3N2)) infected in […] assessed as survival rate at 100 mg/kg, ig administered 1 and 24 hrs before infection and 24 to 72 hrs post infection; assay type: functional; settings: route intragastric
# Influenza B virus [16] = test: Antiviral activity against Influenza B virus (B/Lee/1940) infected in […] assessed as survival rate at 50 mg/kg, ig administered 1 and 24 hrs before infection and 24 to 72 hrs post infection; assay type: functional; settings: route intragastric
# Influenza A virus [17] = test: Antiviral activity against Influenza A virus H3N2 (A/Victoria/35/72) infected in MDCK cells assessed as log reduction in viral titer at 502 uM after 48 hrs […]; assay type: functional
# In short: (§3)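 MDCK monolayers in MEM with 10% FBS at 37°C under 5% CO2 were infected with allantoic-fluid virus diluted 10−1 to 10−7. Aqueous test compound was added after 1 h adsorption. Virus yield was read at 48 h by haemagglutination with 0.5% chicken erythrocytes, and titres also by plaque assay. Each concentration was run in duplicate.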
# Oryctolagus cuniculus [18] = test: Total AUC in rabbit at 4.3 mg/kg, iv up to 24 hrs by HPLC analysis; assay type: ADME, organism-based; set-up: time AUCmax, dose 4.3 mg/kg, route intravenous; settings: in vivo; in short: as §2
# Influenza B virus [19] = test: Antiviral activity against Influenza B virus (B/Lee/1940) infected in […] at 100 to 150 mg/kg, ig administered after 24 hrs post infection; assay type: functional, organism-based
# H3N2 subtype [20] = test: Antiviral activity against Influenza A virus (A/Aichi/2/1968(H3N2)) infected in […] at 100 to 150 mg/kg, ig administered 24 hrs before infection; assay type: functional, organism-based
# [21] = Toxicity against ig dosed rabbit; assay type: organism-based, Oryctolagus cuniculus; settings: in vivo, po
# Influenza A virus [22] = test: Antiviral activity against Influenza A virus H3N2 (A/Victoria/35/72) infected in MDCK cells assessed as log reduction in viral titer at 385 uM after 48 hrs […]; assay type: functional; in short: as §3
# Influenza A virus [23] = test: Antiviral activity against Influenza A virus H7N3 (A/Mallard/NT/12/02) infected in MDCK cells assessed as log reduction in viral titer at 385 uM after 48 hrs […]; assay type: functional
# Influenza A virus [24] = test: Antiviral activity against Influenza A virus (A/Hong Kong/1073/99(H9N2)) infected in MDCK cells assessed as log reduction in viral titer at 385 uM after 48 hrs […]; assay type: functional
# [25] = Toxicity against ip dosed rabbit; assay type: organism-based, Oryctolagus cuniculus; settings: in vivo
# Influenza A virus [26] = test: Antiviral activity against Influenza A virus/H7N3 (A/Mallard/NT/12/02) infected in MDCK cells assessed as log reduction in viral titer at 960 uM after 48 hrs by MTT assay; assay type: functional
# Influenza A virus [27] = test: Antiviral activity against Influenza A virus H3N2 (A/Victoria/35/72) infected in MDCK cells assessed as log reduction in viral titer at 960 uM after 48 hrs […]; assay type: functional; in short: as §3
# Influenza B virus [28] = test: Antiviral activity against Influenza B virus (B/Lee/1940) infected in rabbit at 100 to 150 mg/kg, ig administered after 48 hrs post infection; assay type: functional, organism-based
# [29] = Cytotoxicity against MDCK cells after 48 hrs by MTT assay; assay type: cell-based, Canis lupus familiaris; settings: dog
# In short: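 Cytotoxicity was measured on uninfected MDCK monolayers grown in MEM with 10% FBS and penicillin/streptomycin at 37°C under 5% CO2. Viability was read by MTT and expressed as CC50.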
# Influenza A virus [30] = test: Antiviral activity against Influenza A virus (A/duck/Potsdam/1402-6/1986 (H5N2)) infected in MDCK cells assessed as log reduction in viral titer at 960 uM after 48 hrs by MTT assay; assay type: functional
# H3N2 subtype [31] = test: Antiviral activity against Influenza A virus (A/Aichi/2/1968(H3N2)) infected in […] at 100 to 150 mg/kg, ig administered after 24 hrs post infection; assay type: functional, organism-based
# Influenza A virus [32] = test: Antiviral activity against Influenza A virus (A/duck/Potsdam/1402-6/1986 (H5N2)) infected in MDCK cells assessed as log reduction in viral titer at 385 uM after 48 hrs […]; assay type: functional
# Influenza B virus [33] = test: Antiviral activity against Influenza B virus (B/Lee/1940) infected in […] at 100 to 150 mg/kg, ig administered 1 hr before infection; assay type: functional, organism-based
# Influenza B virus [34] = test: Antiviral activity against Influenza B virus (B/Lee/1940) infected in […] assessed as survival rate at 150 mg/kg, ig administered 1 and 24 hrs before infection and 24 to 72 hrs post infection; assay type: functional; settings: route intragastric
# H3N2 subtype [35] = test: Antiviral activity against Influenza A virus (A/Aichi/2/1968(H3N2)) infected in […] at 100 to 150 mg/kg, ig administered 1 hr before infection; assay type: functional, organism-based
# Influenza A virus [36] = test: Antiviral activity against Influenza A virus (A/Vietnam/1194/2004 (H5N1)) infected in MDCK cells assessed as log reduction in viral titer at 385 uM after 48 hrs […]; assay type: functional
# Influenza A virus [37] = test: Antiviral activity against Influenza A virus H3N2 (A/Victoria/35/72) infected in human HuH7 cells assessed as log reduction in viral titer at 1000 ug/ml; assay type: functional, Huh-7
# H3N2 subtype [38] = test: Antiviral activity against Influenza A virus (A/Aichi/2/1968(H3N2)) infected in […] at 100 to 150 mg/kg, ig administered after 48 hrs post infection; assay type: functional, organism-based
# Influenza A virus [39] = test: Antiviral activity against Influenza A virus (A/Hong Kong/1073/99(H9N2)) infected in MDCK cells assessed as log reduction in viral titer at 960 uM after 48 hrs […]; assay type: functional
# Influenza A virus [40] = test: Antiviral activity against Influenza A virus H3N2 (A/Victoria/35/72) infected in HEK293T cells assessed as log reduction in viral titer at 1000 ug/ml; assay type: functional, HEK-293T
# Influenza A virus [41] = test: Antiviral activity against Influenza A virus (A/Vietnam/1194/2004 (H5N1)) infected in MDCK cells assessed as log reduction in viral titer at 960 uM after 48 hrs […]; assay type: functional
# [42] = Bioavailability in rabbit at 105 mg/kg, ig up to 24 hrs by HPLC analysis; assay type: ADME, organism-based, Oryctolagus cuniculus; settings: in vivo, po; in short: as §1
# Influenza B virus [43] = test: Antiviral activity against Influenza B virus (B/Lee/1940) infected in […] at 100 to 150 mg/kg, ig administered 24 hrs before infection; assay type: functional, organism-based
smiles,measurement,setting,value
CSc1nc2[nH]nc(N)c(=O)n2n1,Cmax,[1],0.14 µg/mL
same,Vdss,Oryctolagus cuniculus [2],58.5 L/kg
same,AUC at 24 h,[3],0.69 µg·h/mL
same,Tmax,[4],3 h
same,MRT,[5],4.14 h
same,half-life,[6],0.97 h
same,CL/F,[7],44.4 L/h/kg
CC(N)C12CC3CC(CC(C3)C1)C2 (configuration not stated) [RIMANTADINE],Activity,H3N2 subtype [8],80%
same,FC,Influenza A virus [9],3
same,FC,Influenza A virus [10],2
same,Activity,Influenza B virus [11],20%
same,FC,Influenza A virus [12],0.75
same,FC,Influenza A virus [13],1
same,Vdss,Oryctolagus cuniculus [14],1.2 L/kg
same,Activity,H3N2 subtype [15],85%
same,Activity,Influenza B virus [16],15%
same,FC,Influenza A virus [17],5
same,AUC,Oryctolagus cuniculus [18],1.2 µg·h/mL
CSc1nc2[n-]nc([N+](=O)[O-])c(=O)n2n1.O.O.[Na+] [TRIAZAVIRINE],Activity,Influenza B virus [19],Active
same,Activity,H3N2 subtype [20],Active
same,Cmax,[1],1.1 µg/mL
same,LD50,[21],2200 mg/kg
same,FC,Influenza A virus [22],1
same,FC,Influenza A virus [23],0.25
same,Activity,Influenza B virus [11],65%
same,FC,Influenza A virus [24],0
same,Vdss,Oryctolagus cuniculus [2],83.5 L/kg
same,AUC at 24 h,[3],3.1 µg·h/mL
same,LD50,[25],1400 mg/kg
same,Tmax,[4],0.4 h
same,FC,Influenza A virus [26],3.5
same,FC,Influenza A virus [27],1
same,Activity,Influenza B virus [28],Active
same,CC50 at 48 h,[29],> 8 mM
same,FC,Influenza A virus [30],1.6
same,Activity,H3N2 subtype [31],Active
same,FC,Influenza A virus [32],0.5
same,Activity,Influenza B virus [33],Active
same,MRT,[5],2.3 h
same,Activity,Influenza B virus [34],65%
same,Activity,H3N2 subtype [35],Active
same,half-life,[6],1.1 h
same,CL/F,[7],37 L/h/kg
same,FC,Influenza A virus [36],2
same,Activity,H3N2 subtype [15],70%
same,FC,Influenza A virus [37],<0.75
same,Activity,H3N2 subtype [38],Active
same,FC,Influenza A virus [39],0.5
same,FC,Influenza A virus [40],<0.75
same,FC,Influenza A virus [41],2.25
same,bioavailability,[42],12.5%
same,Activity,Influenza B virus [43],Active
